Screening data from PubChem BioAssay.
A selection: hits, their analogues and other compounds. The true share with any hit is near 1.6%.
NR2E3 ag-1: activates human photoreceptor nuclear receptor NR2E3; inhibition of corepressor binding, % at 4.78 µM; GST-NR2E3/biotin-RetCOR TR-FRET, 1536-well; hit rate 0.12% among 320,000;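 active = percent inhibition above the cutoff of mean plus 3 SD of all tested compounds, set per screening campaign, cut at about 20% in these data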;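 also: 0% = DMSO wells and 100% = biotin wells as full block of FRET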
Target sequence (Q9Y5X4 whole entry, looked up): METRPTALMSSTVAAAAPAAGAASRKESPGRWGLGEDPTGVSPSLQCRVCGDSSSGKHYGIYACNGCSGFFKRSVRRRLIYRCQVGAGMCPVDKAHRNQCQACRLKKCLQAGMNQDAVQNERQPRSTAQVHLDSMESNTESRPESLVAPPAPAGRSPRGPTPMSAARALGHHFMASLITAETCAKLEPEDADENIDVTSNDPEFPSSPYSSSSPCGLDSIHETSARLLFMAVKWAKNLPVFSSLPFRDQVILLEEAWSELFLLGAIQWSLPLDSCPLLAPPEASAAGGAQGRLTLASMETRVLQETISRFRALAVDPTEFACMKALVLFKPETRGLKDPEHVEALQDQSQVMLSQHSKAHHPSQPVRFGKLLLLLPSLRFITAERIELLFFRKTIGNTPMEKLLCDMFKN
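Format: 1536-well format; test system: GST-NR2E3 and biotin-RetCOR proteins; read-out basis: percent inhibition of TR-FRET ratio; timing: 5 h incubation at 4 °C; detection: time-resolved FRET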
NR1D1 modulator: Rev-erb alpha (human) modulation | P20393 | Rev-erbα–FITC-DNA binding, fluorescence polarization, 90 min | activity, % at 10 µM | hit rate 0.79% among 370,000;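 active = activity above about 14%, limit read from the data; passing the limit was not always enough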;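 also: 0% = DMSO wells with 35 nM protein and 100% = DMSO wells with 750 nM protein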
PG9 binder: small molecules binding HIV-1 gp120 antibody PG9. AID 624416. inhibition, % at 6.7 µM. hit rate 0.43% among 360,000. TR-FRET gp120-PG9 antibody binding; in the data active = inhibition above about 8.5%
VLA-4 inh: inhibition in a human VLA-4 binding assay. VLA-4 expressing cells, ligand binding flow cytometry. inhibition, % (about 7 µM as worked out from the volumes in the protocol). hit rate 0.2% among 330,000; in the data active = inhibition above about 50%
NR2E3 ag-2: agonists of human NR2E3 nuclear receptor | CHO-S Gal4-NCOR/VP16-NR2E3 two-hybrid, luciferase | hit rate 0.35% among 360,000 | inhibition of corepressor binding, % at 3.98 µM | Q9Y5X4 | AID 602229;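 active = inhibition above the mean of all tested compounds plus 3 SD, cut at about 70% in these data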;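 also: 0% = DMSO with NR2E3 transfected cells and 100% = cells lacking NR2E3 construct; higher means lower luciferase signal from less NR2E3 corepressor binding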
NR2E3 ag conf: confirmation of human NR2E3 agonists; shares compounds with NR2E3 ag-2; CHO-S mammalian two-hybrid NR2E3-NCOR, luciferase luminescence; inhibition, % at 3.98 µM; hit rate 51% among 2,300; AID 624378;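 active = average inhibition above a cutoff equal to the mean inhibition of all tested compounds plus one SD, cut at about 70% in these data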;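 also: 0% = DMSO in NR2E3 cells and 100% = DMSO in cells lacking NR2E3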
VP16 counter: counter-screen for NR2E3 agonists: GAL4-VP16 reporter inhibitors; shares compounds with NR2E3 ag-2; CHO-S GAL4-VP16 luciferase reporter, luminescence; inhibition, % at 3.98 µM; hit rate 29% among 2,300; AID 624379;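 active = mean inhibition above a cutoff equal to the average over all tested compounds plus one standard deviation, cut at about 70% in these data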;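 also: luciferase from a UAS reporter driven by GAL4-VP16 transactivation; 0% = DMSO with VP16-transfected cells and 100% = DMSO with cells lacking VP16; higher means less reporter light so more repression of VP16 activity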
* = called active by the depositor; i = inactive; x = no result given.

SMILES	NR2E3 ag-1	NR1D1 modulator	PG9 binder	VLA-4 inh	NR2E3 ag-2	NR2E3 ag conf	VP16 counter
O=C(OC12CCCN(C1)/C(=C/c1ccncc1)C2)c1cccc(F)c1 (centres undefined)	x	4.6	x	x	x	x	x
C#C[C@]1(O)CCC2C3CCC4=Cc5oncc5C[C@]4(C)C3CC[C@@]21C (some centres undefined)	x	6.7	x	x	x	x	x
c1ccc(CNc2nc(-c3ccccc3)nc3ccccc23)cc1	0.1	1.5	-2.5	12.1	-26.9	x	x
CCOc1cccc2cc(C(=O)NCc3ccccc3)c(=N)oc12	-4.9	x	x	-2.1	-18.2	x	x
Cc1cc(C)nc(NC(=O)CSc2nc3cc(Cl)ccc3s2)n1	1.8	1.7	-1.5	-9.4	11.0	x	x
COCCn1c(C)cc(C(=O)COC(=O)c2ccccc2Br)c1C	-0.1	-3.0	0.1	-1.2	79.0*	26.4	34.7
C[C@H](O)[C@@H]1CN2CCc3ccc(N4CCOCC4)cc3[C@@H]2C[C@@H]1N(C)C(=O)c1ccccc1F	x	1.5	x	x	x	x	x
CCCc1[nH]nc2c1C(c1ccc(OCCN3CCOCC3)c(OC)c1)C(C#N)=C(N)O2 (centres undefined)	3.9	1.2	0.2	2.0	6.3	x	x
CN=c1scc(-c2ccccc2F)n1/N=C/c1ccc[nH]1	-0.5	1.5	-6.0	-16.2	96.6*	89.8*	80.2*
COC1=C(OC)C(=O)C(CCCCCCCCCCO)=C(C)C1=O	x	5.1	0.4	x	54.2	27.7	52.3
CC(C)NC(=O)N[C@H]1C[C@@H]2O[C@@H](CO)CC[C@@H]2O[C@@H]1CCc1ccc(-c2ccc(F)cc2)cc1	x	-12.6	x	x	x	x	x
O=C1CC2C(=O)NCCN2C(=NC(=O)c2ccc(Cl)cc2)N1 (centres undefined)	-1.2	8.1	-1.0	0.5	-5.2	x	x
O=S(=O)(c1ccccc1)N1CCN(c2nc(-c3cccs3)nc3ccccc23)CC1	0.4	x	x	5.1	x	x	x
CC(C)C#Cc1ccc2c(c1)O[C@@H](CN(C)S(=O)(=O)c1cn(C)cn1)[C@@H](C)CN([C@H](C)CO)S2(=O)=O	x	-0.5	0.6	x	-36.2	x	x
CS(=O)(=O)c1cccc(OCCCN2CCC(C(O)(c3ccccc3)c3ccccc3)CC2)c1	x	-4.9	-0.4	x	x	x	x
COC(=O)C1=C(C)NC(C)=C(C(=O)OC)C1C(=O)OCc1nc2cc(C(=O)OC)ccc2c(=O)[nH]1	-1.1	0.6	0.4	-4.7	-16.8	x	x
CC(C)(C)S(=O)(=O)N1Cc2cc(CO)ccc2[C@H]1CCO	x	-5.1	-0.8	x	x	x	x
CC(=O)c1ccc(NC(=O)c2cn(-c3ccccc3)nc2-c2ccncc2)cc1	1.6	1.8	0.5	0.9	13.8	x	x
Cc1ccc(OCCNS(=O)(=O)c2ccc(N3CCCC3=O)cc2)cc1	1.7	0.6	-1.7	0.0	61.0	85.5*	72.3*
Nc1ncnc2c1c(-c1ccc(Oc3ccccc3)cc1)cn2C1CCCC1	4.2	0.4	0.5	12.9	74.3*	85.7*	71.5*
NC(=O)OC[C@@H]1[C@H](NC(=O)/C(=N\OCC(=O)O)c2csc(N)n2)C(=O)N1S(=O)(=O)O	x	-1.3	x	x	x	x	x
CCOc1ccc(NC(=O)c2ccc(OC)cc2)cc1	2.4	4.2	0.9	1.8	-47.6	x	x
Cc1cccc(-n2ncc3c2CCCC3NC(=O)Cc2c(C)noc2C)c1C (centres undefined)	0.2	-0.4	-2.5	27.1	60.0	54.4	56.9
COc1ccc(-n2c(=O)[nH]cc(C(=O)Nc3ccc4c(c3)OCCO4)c2=O)cc1OC	0.1	-1.4	-1.8	-11.4	8.1	x	x
CCOC(=O)[C@@]12CCC3=C1N(CCC3)C(=O)[C@H](CC(=O)NCCCOC)C2	x	-0.1	x	x	x	x	x
SMILES	NR2E3 ag-1	NR1D1 modulator	PG9 binder	VLA-4 inh	NR2E3 ag-2	NR2E3 ag conf	VP16 counter
CCn1c(C)cc(C(=O)COC(=O)c2ccccc2[N+](=O)[O-])c1C	x	x	x	7.3	104.7*	89.3*	87.5*
Nc1ncn([C@@H]2O[C@H](CO)[C@H](O)C2O)c(=O)n1 (some centres undefined)	x	-0.1	x	x	x	x	x
FC(F)(F)c1cccc(Cc2noc(CN3CCC(c4ccncc4)CC3)n2)c1	1.3	-3.1	0.5	5.8	48.9	78.4*	69.8
Cc1ccc(-n2c(SCC(=O)Nc3ccc4c(c3)OCCO4)nnc2-c2cnccn2)cc1	x	-2.8	x	x	x	x	x
O=C1C(=O)c2cccnc2-c2ncccc21	x	-1.6	-1.5	x	71.6*	89.0*	38.7
O=C(Nc1ccc(F)cc1F)C1CCN(c2nnc(-n3cccc3)s2)CC1	x	-3.0	x	x	x	x	x
O=C(c1cc(COc2cccc(C(F)(F)F)c2)on1)N1CCC(c2ccncc2)CC1	1.4	3.4	0.4	11.0	100.9*	98.2*	79.5*
O=C1c2ccccc2C(=O)c2c1oc(C(F)(F)F)c2C(=O)c1ccccc1	3.8	0.3	-0.2	18.9	111.7*	97.6*	87.4*
CCn1c(SCC(=O)c2ccc(-c3ccccc3)cc2)nnc1-c1ccccc1OC	x	-1.0	x	x	x	x	x
CC(=O)N1CCCc2cc(S(=O)(=O)Nc3cccc(C)c3C)ccc21	1.3	0.0	-0.8	16.5	36.5	x	x
Cc1cc(/C=N/n2cnnc2)c(C)n1-c1ccc(OCc2ccc(Cl)cc2)cc1	2.9	1.2	-1.6	16.7	101.5*	97.5*	87.3*
O=C(CSc1nnc(-c2cccnc2)n1-c1ccccc1)c1ccccc1Cl	x	8.1	x	x	x	x	x
Cn1c(/C(C#N)=C(\O)c2cc(Cl)sc2Cl)nc2ccccc21	-1.9	-6.9	2.2	3.9	-12.6	x	x
O=c1[nH]c(=O)n(C2OC(CO)C(O)C2O)cc1F (centres undefined)	x	x	x	x	48.9	17.0	5.9
Nc1nc(-c2ccccc2)c(N=Nc2cccc3ccccc23)s1	-0.9	0.5	0.4	35.4	-21.6	x	x
Cc1cc(C(=O)COC(=O)c2ccccc2O)c(C)n1CC1CCCO1 (centres undefined)	0.5	3.0	-1.9	3.2	94.9*	88.6*	79.9*
Cc1ccc(S(=O)(=O)N(C)C)cc1NC(=O)C(C)NC(C)c1cccs1 (centres undefined)	0.8	1.2	2.1	1.8	8.7	x	x
O=S(=O)(c1ccc(Cl)nc1)N1CCC(Cc2ccccc2)CC1	x	-0.3	0.3	14.4	32.6	x	x
CSc1cccc(NS(=O)(=O)c2ccc3c(c2)CCN3C(C)=O)c1	-0.2	-0.5	0.2	1.0	72.3*	84.5*	77.2*
COc1ccc(CNC(=S)OC2CCC23CCC(c2ccccc2)CC3)cc1 (centres undefined)	x	7.0	x	x	x	x	x
CCCCCCCCn1c(=O)c(C(=O)OC)c(N)c2ccccc21	1.8	-5.0	-0.4	-2.5	58.0	85.0*	49.6
CC(=O)c1c(O)cc(O)c(C(C)=O)c1O	2.8	x	x	13.9	79.8*	84.8*	34.1
NC(=O)c1ccc(N2CCN(S(=O)(=O)c3ccccc3)CC2)c([N+](=O)[O-])c1	1.9	0.5	0.0	-5.8	74.3*	87.0*	68.9
